Compounds with a hit are over-represented: about 2.2% of the library has one in this group of screens.
DENV2 CPE: inhibitors of DENV2 cytopathic effect, primary screen, cell-based, plate reader, single concentration | DENV2-infected cells, cytopathic effect rescue | CPE inhibition, % at 9.99 µM | 1.7% of 350,000 active | AID 651640, 2012; in the data active means CPE inhibition above about 20%, passing the limit was not always enough; tested in BHK-21 cells;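 further: 0% = median of neutral control wells and 100% = median of positive control wells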
E-selectin induc: E-selectin induction in HUVECs, primary screen, imaging, HUVEC, immunofluorescence imaging, single point; P16581; normalized: neutral wells 0, TNF-alpha wells 100; activation, % at 7.58 µM; 0.37% of 260,000 active; AID 686992, 2013;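 active means mean E-selectin-positive cell signal at least 10% of the positive control, reached in at least 60% of replicates, without over 20% cell loss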
Target sequence (P16581 whole entry, looked up): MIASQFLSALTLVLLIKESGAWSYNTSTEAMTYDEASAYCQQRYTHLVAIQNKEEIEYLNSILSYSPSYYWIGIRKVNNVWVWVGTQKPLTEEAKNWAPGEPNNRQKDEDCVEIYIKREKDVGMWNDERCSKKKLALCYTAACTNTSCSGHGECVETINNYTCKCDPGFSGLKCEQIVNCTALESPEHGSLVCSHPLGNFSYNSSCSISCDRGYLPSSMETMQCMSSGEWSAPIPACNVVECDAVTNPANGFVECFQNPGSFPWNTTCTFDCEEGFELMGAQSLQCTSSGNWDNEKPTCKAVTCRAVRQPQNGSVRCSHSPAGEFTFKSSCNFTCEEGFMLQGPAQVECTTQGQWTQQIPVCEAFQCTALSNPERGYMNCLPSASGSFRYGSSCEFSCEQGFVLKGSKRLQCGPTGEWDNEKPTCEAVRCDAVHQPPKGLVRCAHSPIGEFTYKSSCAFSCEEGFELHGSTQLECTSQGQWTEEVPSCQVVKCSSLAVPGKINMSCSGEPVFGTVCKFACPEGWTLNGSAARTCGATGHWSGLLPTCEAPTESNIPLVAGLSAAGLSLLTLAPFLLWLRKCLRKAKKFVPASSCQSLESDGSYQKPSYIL
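Assay system: HUVEC primary endothelial cells. Input: 3,000 HUVEC seeded per well. Doses: one compound dose added by pin transfer. Read-out basis: % PE-positive cells. Benchmarks: TNF-alpha high, DMSO low. Detection: immunofluorescence imaging. Buffer or medium: EGM-2, gelatin.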
C2C12 statin: suppressors of statin myotoxicity in C2C12 myotubes, primary screen, cell-based, single point, plate reader; C2C12 myotubes + simvastatin, ATP luminescence, 48 h; scaled: DMSO 0, geranylgeraniol control 100; rescue of ATP level, % at 7.49 µM; 0.78% of 330,000 active; AID 602340, 2012;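 active means mean ATP rescue above about 67%, or every replicate alone reaching that limit, limit read from the data, passing the limit was not always enough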;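 further: myotubes were challenged with 10 µM simvastatin during compound exposure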
Active calls of the source: *; ? = inconclusive; . = no result shown.

SMILES	DENV2 CPE	E-selectin induc	C2C12 statin
CS(=O)(=O)N1CCCCN2[C@H](CO)[C@@H](c3ccc(C4=CCCC4)cc3)[C@H]2C1	0	0	.
COc1cc(OC)cc(C(=O)NCc2cccnc2)c1	.	.	129*
CO[C@H]1CN(C)C(=O)c2ccc(NC(=O)c3ccc(Oc4ccccc4)cc3)cc2OC[C@H](C)NC[C@H]1C	12	1	-98
Cc1ccc(OCCNC(=O)c2cccc(S(=O)(=O)NCc3ccccc3)c2)cc1	7	.	-72
COc1cccc(C#Cc2ccc3c(c2)[C@H]2[C@H](CCN2S(=O)(=O)c2cccc(OC)c2)[C@@H](CO)N3)c1	-5	0	.
CN(C)CC(=O)Nc1ccc2c(c1)[C@@H]1C[C@@H](CC(=O)NCc3cc(F)ccc3F)O[C@@H](CO)[C@@H]1O2	-2	0	0
COc1ccc(CN(C)C[C@H]2Oc3ccc(NC(=O)CCC(F)(F)F)cc3C(=O)N([C@@H](C)CO)C[C@H]2C)cc1	4	.	0
Cc1cccc(-c2nnc(NC(=O)c3ccc(N4C(=O)CCC4=O)cc3)s2)c1	1	0	-3
C[C@@H]1CN([C@@H](C)CO)C(=O)Cc2cc(NC(=O)Nc3ccc4c(c3)OCO4)ccc2O[C@H]1CN(C)CC1CCCCC1	8	0	6
C[C@@H]1CN([C@@H](C)CO)C(=O)Cc2cc(NS(=O)(=O)c3ccc(Cl)cc3)ccc2O[C@H]1CN(C)C(=O)NC1CCCCC1	-14	0	0
CCCN1[C@@H]2c3ccc(/C=C/c4ccccc4)c(=O)n3C[C@@H]2[C@@H](CO)[C@@H]1C(=O)NCc1ccncn1	.	0	22
CO[C@H]1CN(C)C(=O)c2cc(NC(=O)Nc3ccc(Cl)c(Cl)c3)ccc2OC[C@H](C)NC[C@H]1C	.	1	-31
COc1ccccc1-c1c(C)nn2c(NCCN3CCCC3)cc(C)nc12	2	94*	16
C[C@H]1CN([C@@H](C)CO)C(=O)c2cc(N(C)C)ccc2O[C@@H]1CN(C)Cc1ccc(C(=O)Nc2ccccc2N)cc1	3	0	81*
CNC[C@@H]1Oc2ccc(NC(=O)C3CC3)cc2C(=O)N([C@H](C)CO)C[C@H]1C	1	0	7
O=C(C1CCC1)N1CC[C@@H]2[C@H](CO)Nc3ccc(C#Cc4ccc(F)cc4)cc3[C@@H]21	-6	34*	.
Cc1cc2ncn(/N=C/c3cccnc3)c2cc1C	.	.	-7
CCC(C(=O)Nc1ccccc1-c1ccccc1)c1ccccc1 (configuration not stated)	.	.	113*
CC1(C)Oc2ccc3ccc(=O)oc3c2CC1O (configuration not stated)	5	.	2
O=C1NC[C@@H](CCCCN2C[C@H](Cc3ccc(O)cc3)N(CC3CCCCC3)C(=O)C2=O)N(CCC2CCCCC2)C1=O	59*	.	.
Cc1nc(SCC(=O)OCc2ccccc2)c(C#N)c(-c2ccccc2)c1C(=O)Nc1ccccc1	.	.	3
CCOC(=O)c1sc(/N=C/N(C)C)c(C(=O)OCC)c1C	.	.	2
C[C@H]1CN([C@@H](C)CO)C(=O)Cc2cc(NS(=O)(=O)c3ccccc3)ccc2O[C@H]1CN(C)Cc1ccc(Oc2ccccc2)cc1	?	0	-24
OC(COc1ccc(Cl)cc1Cl)Cn1ccnc1 (configuration not stated)	42*	1	-11
COCC(=O)Nc1ccc2c(c1)C(=O)N(C)[C@H]1CC[C@H](CC(=O)NCc3ccccc3F)O[C@H]1CO2	-7	0	23
SMILES	DENV2 CPE	E-selectin induc	C2C12 statin
O=C(N[C@@H]1CC[C@H](CC(=O)N2CCc3ccccc3C2)O[C@H]1CO)C1CCC1	-8	-3	3
C[C@H](CO)N1C[C@H](C)[C@H](CN(C)Cc2ccc(-c3ccccc3)cc2)Oc2ccc(NS(=O)(=O)c3ccc(F)cc3)cc2C1=O	-1	2	-16
COc1ccc(CNC(=O)C2CCCN2S(=O)(=O)c2ccc(C)cc2)cc1 (configuration not stated)	.	6	2
O=C(C[C@@H]1CC[C@@H]2[C@H](COC[C@@H](O)CN2Cc2ccc(Oc3ccccc3)cc2)O1)N1CCCCC1	24*	0	23
CCCCCCN1C[C@@H](O)[C@H](n2cc(-c3ccc(F)cc3)nn2)C[C@@H]1c1ccc(C)cc1	72*	0	20
COCc1cn(CC[C@H]2CC[C@H](NC(=O)CCN3CCCCC3)[C@H](CO)O2)nn1	-3	0	-7
O=C(Nc1ccccc1)Nc1ccc2c(c1)[C@H]1C[C@@H](CC(=O)N3CCOCC3)O[C@H](CO)[C@H]1O2	5	0	0
COCCNC(=O)C[C@@H]1C[C@@H]2c3cc(NC(=O)NC4CCCCC4)ccc3O[C@@H]2[C@H](CO)O1	-4	0	0
CCCCN(C=O)c1c(CC)nc2ccc(C(=O)N3CCN(C(C)=O)CC3)cn12	0	0	1
CO[C@H]1CN(C)C(=O)c2cc(NC(=O)C3CCCC3)ccc2OC[C@@H](C)N(C)C[C@H]1C	1	0	4
CO[C@H]1CN(C)C(=O)c2ccc(NC(=O)NC(C)C)cc2OC[C@H](C)N(C(=O)CC2CC2)C[C@@H]1C	-3	0	.
Cc1cc(NCc2ccccn2)n2nc(C)c(-c3ccc(Cl)cc3)c2n1	-12	47*	-95
CCN(C[C@H]1N[C@@](Cc2ccccc2)(C(=O)OC)[C@H]2C(=O)N(Cc3ccccc3)C(=O)[C@@H]12)C(=O)NC(C)C	8	0	2
CCOc1ccc(NS(=O)(=O)c2ccc(C(=O)N3CCCCC3)cc2)cc1	-7	0	-12
C[C@H]1CN([C@@H](C)CO)C(=O)Cc2cc(NC(=O)C3CC3)ccc2O[C@H]1CN(C)S(=O)(=O)c1cn(C)cn1	-9	0	-31
COc1cccc(C#Cc2ccc3c(c2)[C@@H]2[C@@H](CCN2C(=O)CC2CC2)[C@H](CO)N3)c1	-1	0	.
C[C@H](NC(=O)C[C@@H]1CC[C@@H]2[C@H](COc3ccc(NS(=O)(=O)c4ccc(Cl)cc4)cc3C(=O)N2C)O1)c1ccccc1	-5	0	-8
Cc1ccc(S(=O)(=O)Nc2ccc3c(c2)CC(=O)N([C@@H](C)CO)C[C@@H](C)[C@H](CN(C)Cc2ccncc2)O3)cc1	37*	1	-19
COc1ccc(S(=O)(=O)N(C)C[C@@H]2Oc3ccc(NS(C)(=O)=O)cc3CC(=O)N([C@@H](C)CO)C[C@H]2C)cc1	48*	.	-22
Cc1ccc(S(=O)(=O)c2nc(S(C)(=O)=O)sc2N2CCC(O)CC2)cc1	0	0	16
COc1ccc(N2CCN(C(=O)COc3ccc4c(C)cc(=O)oc4c3C)CC2)cc1	13	.	107*
COc1ccc(OC)c(-c2nnc(SCC(=O)N3CCCc4ccccc43)o2)c1	.	.	14
COc1ccc(S(=O)(=O)Nc2ccc3c(c2)C(=O)N([C@@H](C)CO)C[C@@H](C)[C@@H](CN(C)S(=O)(=O)c2ccccc2)OCCCC[C@H](C)O3)cc1	21*	0	.
C[C@@H]1CN([C@@H](C)CO)C(=O)c2cc(NC(=O)C3CC3)ccc2O[C@H]1CN(C)Cc1ccc(C(=O)Nc2ccccc2N)cc1	13	0	25
C#CCN1C(=O)[C@]2(OCCC=C[C@H]2C)c2ccccc21	77*	1	.
CC1Cc2ccccc2N1S(=O)(=O)c1cnc(Cl)c(Cl)c1 (configuration not stated)	5	5	8
Cc1ccccc1C(=O)N1CCN(c2ccc([N+](=O)[O-])c(NCc3ccco3)c2)CC1	.	.	130*
Cc1cccc(S(=O)(=O)N2CC[C@@H]3[C@H]2c2cc(C#Cc4cccnc4)ccc2N[C@@H]3CO)c1	-11	-1	-37
COc1ccc(NC(=O)Nc2cccc3c2O[C@H](CN(C)S(=O)(=O)c2ccccc2)[C@H](C)CN([C@@H](C)CO)C3=O)cc1	80*	0	1

Screens deposited in PubChem BioAssay by Broad Institute.
